Measurements reported in ChEMBL document CHEMBL3853305, “Synthesis, characterization and antitubercular activities of novel pyrrolyl hydrazones and their Cu-complexes” (Eur J Med Chem, 2016).
≈ marks a conversion by molar mass, not a printed value.

Columns and labels:
[1] = test system: Mycobacterium tuberculosis; assay: Antitubercular activity against Mycobacterium tuberculosis H37Rv after 5 days by microplate alamar blue assay; assay type: functional; conditions: for MIC: Mycobacterium tuberculosis, H37Rv, 120 h
Outline: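 Middlebrook 7H9 broth; serial dilutions of 0.2–100 μg/mL made in the plate. Incubated at 37°C for 5 days, then 1:1 alamar blue/10% Tween 80 added and incubated 24 h. MIC is the lowest concentration that prevents the blue-to-pink change. Ethambutol and rifampicin were standards.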

[2] = Cytotoxicity against human A549 cells assessed as decrease in cell viability after 72 hrs by MTT assay; assay type: toxicity, cell-based
Outline: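 Human A549 lung adenocarcinoma cells; viability read as cellular MTT conversion to formazan in a non-radioactive cell proliferation kit. Cisplatin was the positive control. IC50 values are means ± SEM of three independent experiments.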

[3] = target: T1, Enoyl-[acyl-carrier-protein] reductase [NADH] (Mycobacterium tuberculosis, UniProt P9WGR1); assay: Inhibition of His6-tagged recombinant Mycobacterium tuberculosis InhA expressed in protease-deficient Escherichia coli (BL21) using trans-2-dodecenoyl-coenzyme A as substrate assessed as NADH oxidation
T1 sequence (P9WGR1 whole entry): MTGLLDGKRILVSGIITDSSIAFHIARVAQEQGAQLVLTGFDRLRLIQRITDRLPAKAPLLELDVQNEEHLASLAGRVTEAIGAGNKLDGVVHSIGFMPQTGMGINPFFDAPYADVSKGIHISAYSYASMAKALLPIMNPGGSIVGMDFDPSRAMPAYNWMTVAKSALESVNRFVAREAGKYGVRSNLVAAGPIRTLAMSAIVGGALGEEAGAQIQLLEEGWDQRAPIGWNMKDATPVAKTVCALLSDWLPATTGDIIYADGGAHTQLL
Outline: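 InhA-6xHis from E. coli BL21 (pHAT5/InhA), induced overnight with 1 mM IPTG at 20°C, purified on Ni-NTA and desalted. Assay at 25°C in 30 mM PIPES, 150 mM NaCl, pH 6.8, with 250 μM NADH, 50 μM DDCoA and 5% DMSO final. Compound screened at 50 μM. % inhibition taken from slopes with and without inhibitor. Triclosan was the reference.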

For C/C(=N\NC(=O)c1ccc(-n2cccc2)cc1)C(=O)Nc1ccc(F)cc1, the “-logMIC” value [1] was 5.2 and the MIC [1] was 6.25 µg/mL (≈ 17.2 µM).

With COc1cccc(NC(=O)/C(C)=N/NC(=O)c2ccc(-n3cccc3)cc2)c1 the “-logMIC” value [1] was 4.3 and the MIC [1] was 50 µg/mL (≈ 133 µM).

In the case of C/C(CCC(=O)Nc1ccc(Br)cc1)=N\NC(=O)c1ccc(-n2cccc2)cc1, the “-logMIC” value [1] is reported as 5.2 and the MIC [1] is reported as 6.25 µg/mL (≈ 13.8 µM).

In the case of C/C(=N\NC(=O)c1ccc(-n2cccc2)cc1)C(=O)Nc1cccc(F)c1, the “-logMIC” value [1] is reported as 4.58 and the MIC [1] is reported as 12.5 µg/mL (≈ 34.3 µM).

For C/C(=N\NC(=O)c1ccc(-n2cccc2)cc1)C(=O)Nc1cc(Cl)cc(Cl)c1, the “-logMIC” value [1] was 4.9 and the MIC [1] was 12.5 µg/mL (≈ 30.1 µM).

For C/C(CCC(=O)Nc1ccccc1)=N\NC(=O)c1ccc(-n2cccc2)cc1, the “-logMIC” value [1] was 4.3 and the MIC [1] was 50 µg/mL (≈ 134 µM).

In the case of C/C(CCC(=O)Nc1ccccc1Cl)=N\NC(=O)c1ccc(-n2cccc2)cc1, the “-logMIC” value [1] is reported as 4.6 and the MIC [1] is reported as 25 µg/mL (≈ 61.1 µM).

In the case of C/C(=N\NC(=O)c1ccc(-n2cccc2)cc1)C(=O)Nc1cccc(Br)c1, the “-logMIC” value [1] is reported as 4.9 and the MIC [1] is reported as 12.5 µg/mL (≈ 29.4 µM).

In the case of C/C(=N\NC(=O)c1ccc(-n2cccc2)cc1)C(=O)Nc1cc(Br)cc(Br)c1, the “-logMIC” value [1] is reported as 4.9 and the MIC [1] is reported as 12.5 µg/mL (≈ 24.8 µM).

In the case of C/C(=N\NC(=O)c1ccc(-n2cccc2)cc1)C(=O)Nc1ccc(Br)cc1, the “-logMIC” value [1] is reported as 5.5, the MIC [1] is reported as 3.12 µg/mL (≈ 7.34 µM) and the IC50 at 72 h [2] is reported as 441 µM.

With C/C(=N\NC(=O)c1ccc(-n2c(C)ccc2C)cc1)C(=O)Nc1c(Cl)cccc1Cl the “-logMIC” value [1] was 4 and the MIC [1] was 100 µg/mL (≈ 226 µM).

With C/C(CCC(=O)Nc1ccc(Cl)cc1)=N\NC(=O)c1ccc(-n2cccc2)cc1 the “-logMIC” value [1] was 5.5, the MIC [1] was 3.12 µg/mL (≈ 7.63 µM) and the IC50 at 72 h [2] was 406 µM.

With C/C(=N/NC(=O)c1ccc(-n2cccc2)cc1)C(N)=O the “-logMIC” value [1] was 4.3 and the MIC [1] was 50 µg/mL (≈ 185 µM).

With COc1ccc(NC(=O)/C(C)=N/NC(=O)c2ccc(-n3cccc3)cc2)cc1 the “-logMIC” value [1] was 4.3 and the MIC [1] was 50 µg/mL (≈ 133 µM).

For C/C(CCC(=O)Nc1cccc(Br)c1)=N\NC(=O)c1ccc(-n2cccc2)cc1, the “-logMIC” value [1] was 4.9.

In the case of C/C(=N\NC(=O)c1ccc(-n2cccc2)cc1)C(=O)Nc1c(Cl)cccc1Cl, the “-logMIC” value [1] is reported as 4.6 and the MIC [1] is reported as 25 µg/mL (≈ 60.2 µM).

In the case of C/C(CCC(=O)Nc1cc(Cl)cc(Cl)c1)=N\NC(=O)c1ccc(-n2cccc2)cc1, the “-logMIC” value [1] is reported as 4.6 and the MIC [1] is reported as 25 µg/mL (≈ 56.4 µM).

In the case of C/C(CCC(=O)Nc1cccc(F)c1)=N\NC(=O)c1ccc(-n2cccc2)cc1, the “-logMIC” value [1] is reported as 4.6 and the MIC [1] is reported as 12.5 µg/mL (≈ 31.9 µM).

C/C(CCC(=O)Nc1cccc(Cl)c1)=N\NC(=O)c1ccc(-n2cccc2)cc1 gave an MIC [1] of 12.5 µg/mL (≈ 30.6 µM).

With C/C(CCC(=O)Nc1ccc(F)cc1)=N\NC(=O)c1ccc(-n2cccc2)cc1 the IC50 [3] was 7.69 µM, the “-logMIC” value [1] was 5.5 and the MIC [1] was 3.12 µg/mL (≈ 7.95 µM). The IC50 at 72 h [2] was 438 µM.

For C/C(CCC(=O)Nc1ccccc1F)=N\NC(=O)c1ccc(-n2cccc2)cc1, the “-logMIC” value [1] was 4.6 and the MIC [1] was 25 µg/mL (≈ 63.7 µM).

In the case of C/C(=N\NC(=O)c1ccc(-n2cccc2)cc1)C(=O)Nc1ccccc1F, the “-logMIC” value [1] is reported as 4.3 and the MIC [1] is reported as 25 µg/mL (≈ 68.6 µM).

With C/C(=N\NC(=O)c1ccc(-n2c(C)ccc2C)cc1)C(=O)Nc1ccc(Br)cc1 the “-logMIC” value [1] was 5.2 and the MIC [1] was 6.25 µg/mL (≈ 13.8 µM).

In the case of COc1ccc(NC(=O)/C(C)=N/NC(=O)c2ccc(-n3c(C)ccc3C)cc2)cc1, the “-logMIC” value [1] is reported as 4.6 and the MIC [1] is reported as 25 µg/mL (≈ 61.8 µM).

With COc1ccccc1NC(=O)CC/C(C)=N/NC(=O)c1ccc(-n2cccc2)cc1 the “-logMIC” value [1] was 4 and the MIC [1] was 100 µg/mL (≈ 247 µM).

With CC[C@@H](CO)NCCN[C@@H](CC)CO [ETHAMBUTOL] the MIC [1] was 0.5 µg/mL (≈ 2.45 µM).

Compound NNC(=O)c1ccncc1 [ISONIAZID] has an IC50 at 72 h [2] of over 450 µM.

With CO[C@H]1/C=C/O[C@@]2(C)Oc3c(C)c(O)c4c(O)c(c(/C=N/N5CCN(C)CC5)c(O)c4c3C2=O)NC(=O)/C(C)=C\C=C\[C@H](C)[C@H](O)[C@@H](C)[C@@H](O)[C@@H](C)[C@H](OC(C)=O)[C@@H]1C [RIFAMPIN] the MIC [1] was 0.4 µg/mL (≈ 0.486 µM).
